# PAX8 reporter: PAX8 transcriptional activity inhibition | RMG-I TPO-luciferase reporter, SteadyGlo, 24 h | inhibition, % at 12.6 µM | 360,000 compounds, 1.2% hits | AID 652154;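 active = mean replicate inhibition at least 60% with every replicate also reaching 60%; inconclusive = only one of the two criteria is met; inactive = mean below 60% and not all replicates reaching 60%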;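 also: luciferase light reporting Pax8 driven TPO promoter activity; plate controls were median of neutral control wells for no effect and mitoxantrone controls for full effect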
# HIV Env fusion: HIV envelope-mediated fusion inhibition. 360,000 compounds, 1.1% hits. AID 651610. HeLa-JRFL Env/CEM21 cell fusion, luciferase. inhibition, % at 12.3 µM;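 active = mean replicate inhibition score of at least 50 and every replicate individually at or above 50; inconclusive = only one of the two criteria met; inactive = mean below 50 and not all replicates reaching 50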;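 also: 0% = plate neutral controls and 100% = maraviroc near 300 nM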
# FN deposit inh: fibronectin deposition inhibition; AH1F fibroblasts, Alexa488-fibronectin deposition fluorescence, overnight; AID 743247; 350,000 compounds, 0.086% hits; inhibition, % at 12.6 µM;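 active = mean inhibition across replicates of 30% or more, regardless of how many single replicates reach that level; inconclusive = mean under 30% yet at least half of replicates reach 30%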;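 also: positive control wells lacked labelled fibronectin entirely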
#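 Material: AH1F fibroblast monolayer depositing Alexa488-labelled fibronectin into matrix / Amount: 10000 AH1F cells per well / Signal: fluorescence 485/525 nm / Medium: DMEM, 2% serum / Compound: single dose, pinned / Incubation: 1 h cell adhesion before compound, then overnight fibronectin incubation / Reagent: Alexa488-FN, 24 nM final / Read-out: inhibition of fibronectin deposition signal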
# EWS-Fli inh: blocks EWS/Fli oncoprotein-driven transcription | A673 NR0B1-luciferase reporter, viability-normalised | inhibition, % at 12.6 µM | 350,000 compounds, 0.67% hits | AID 651661;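 active = mean inhibition of at least 50% after viability correction, with every replicate also passing that limit; inconclusive = mean reaches 50% but only one of two replicates passes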;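 also: firefly luciferase signal divided by Alamar Blue viability fluorescence both relative to DMSO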
# PGC1a acetyl inh: modulators of PGC1a acetylation; U2OS PGC1a acetylation, AlphaScreen anti-acetyl-lysine; with virally co-expressed GCN5 acetyltransferase; inhibition, % at 15.6 µM; 350,000 compounds, 0.17% hits; AID 651687;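 active = every replicate shows inhibition of at least 40%; inconclusive = mean inhibition at least 40% but some replicate below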;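 also: 0% = neutral control wells and 100% = positive control wells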
# F508del corr: CFTR F508del correction in bronchial cells; CFBE cells, YFP halide quenching; stimulated with forskolin plus potentiator P3; % fluorescence drop versus neutral controls; 350,000 compounds, 0.36% hits; activity (quench increase), % at 7.58 µM; AID 720511;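 active = mean added fluorescence quench of at least 8% versus neutral control, with both replicates also reaching 8%; inconclusive = only one of the mean or replicate conditions met; inactive = mean below 8% and not both replicates reaching 8%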;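 also: cells transiently co-express mutant CFTR-F508del with the halide-sensitive YFP; corrector assay measuring rescue of mutant channel to the surface after 24 h compound exposure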
# * marks the source's active call; other numbers are inactive results; u = inconclusive; x = not tested or not shown; [ ] = remark or other dose. Rows were chosen to be rich in hits. Some 2.3% of all compounds tested hit in one or more screens of this group.
SMILES,PAX8 reporter,HIV Env fusion,FN deposit inh,EWS-Fli inh,PGC1a acetyl inh,F508del corr
COc1cccc(-c2ccc3c(c2)[C@@H]2[C@@H](CCN2S(=O)(=O)c2ccccc2OC)[C@H](CO)N3C)c1,84*,x,16,0,6,2
COCC(=O)Nc1ccc2c(c1)C(=O)N(C)C[C@@H](OC)[C@@H](C)CN(C(C)=O)[C@H](C)CO2,x,-10[16.7 µM],-5,0,7,0
CC1CCc2c(sc3ncnc(N4CCOCC4)c23)C1 (stereo unspecified),x,92*,3,x,x,x
Cn1c(CN2CCCC2)nc2cc(NC(=O)c3ccc(Cl)cc3)ccc21,26,23,-3,1,12,0
COC(=O)c1ccc(CNC(=O)Cn2cnnn2)cc1,24,5,4,-12,1,2
FC(F)(F)c1cc(-c2ccco2)nc(NCc2cccnc2)n1,7,-89,7,x,1,x
C[C@H](CO)N1C[C@H](C)[C@@H](CN(C)CC2CCCC2)Oc2cc(C3=CCCCC3)ccc2S1(=O)=O,11,56*[16.7 µM],x,16,-15,-2
CN(C)S(=O)(=O)c1ccc2c(c1)C(=O)c1cc(S(=O)(=O)N(C)C)ccc1CC2,-2,3,0,14,-5,-1
COc1ccc(N2CCN(c3ncnc4c3cnn4-c3ccc(C)cc3C)CC2)cc1,x,x,x,19,-19,0
CCS(=O)(=O)Nc1ccc2c(c1)C(=O)N(C)C[C@@H](OC)[C@@H](C)CN(C(=O)C1CC1)[C@H](C)CO2,4,x,-7,-4,4,1
C[C@@H]1CN([C@@H](C)CO)C(=O)c2cc(NS(=O)(=O)c3cccs3)ccc2O[C@@H]1CN(C)S(=O)(=O)c1cn(C)cn1,-1,-2[16.7 µM],0,-6,0,2
Cn1c(=O)c2c(nc(Br)n2Cc2ccc3ccccc3c2)n(C)c1=O,x,58*,-3,x,15,x
C[C@H](CO)N1C[C@H](C)[C@@H](CN(C)C(=O)Nc2ccc(C(F)(F)F)cc2)OCCCC[C@H](C)Oc2ccc(NC(=O)Nc3cccc4ccccc34)cc2C1=O,3,13[16.7 µM],-8,-18,x,-1
C[C@H]1CN([C@@H](C)CO)S(=O)(=O)c2ccc(-c3ccc(C#N)cc3)cc2O[C@H]1CN(C)Cc1cccc(F)c1,48,31[16.7 µM],x,2,10,3
Cc1nn(Cc2c(F)c(F)c(F)c(F)c2F)c(C)c1NC(=O)c1ccc(COc2ccccc2Cl)cc1,x,41,-11,x,14,x
C[C@@H]1CN([C@@H](C)CO)C(=O)c2cc(NC(=O)C3CCCCC3)ccc2O[C@@H](C)CCCCO[C@H]1CN(C)C(=O)NC1CCCCC1,8,-24[16.7 µM],x,13,-4,0
COc1ccc(/C=C2\COc3ccccc3C2=O)cc1OC,-15,-35,12,x,x,x
C[C@@H]1CN([C@H](C)CO)C(=O)c2cc(NC(=O)Cc3cn(C)c4ccccc34)ccc2O[C@@H]1CN(C)C(=O)Nc1ccccc1,54,-4[16.7 µM],x,-20,108*,0
CC(=O)N(C)C[C@H]1Oc2ncc(-c3ccccc3F)cc2C(=O)N([C@@H](C)CO)C[C@H]1C,x,-26[16.7 µM],-8,-7,3,-3
COc1ccc(NC(=O)CNCCC2=CCCCC2)cc1,x,60*,3,x,-23,x
COc1ccc(S(=O)(=O)N2CCCCN3[C@H](CO)[C@H](c4ccc(C5=CCCCC5)cc4)[C@H]3C2)cc1,65*,x,x,0,-19,-1
CC(NC(=O)c1cc(S(=O)(=O)N2CCOCC2)ccc1F)c1ccc(-n2ccnc2)cc1 (stereo unspecified),13,41,2,6,-14,11*
O=C(N/N=C/c1ccc([N+](=O)[O-])s1)c1cccc(Br)c1,x,66*,x,x,x,x
COc1ccc(OC)c(Nc2cc(C)nc3ccc(C)cc23)c1,30,11,18,57*,-11,12*
COc1ccc2c3c(n(C)c2c1)[C@H](CO)NCC31CN(C(=O)Nc2ccc(F)cc2F)C1,x,x,x,0,-1,0
SMILES,PAX8 reporter,HIV Env fusion,FN deposit inh,EWS-Fli inh,PGC1a acetyl inh,F508del corr
CCCC(=O)Nc1ccc2c(c1)C(=O)N(C)C[C@H](OC)[C@@H](C)CN(Cc1ccc(-c3ccccn3)cc1)[C@H](C)CO2,-40,x,11,3,0,-5
CCCN(CCC)S(=O)(=O)c1ccc(NC(=O)c2cc(C(=O)OC)cc([N+](=O)[O-])c2)cc1,66*,-16,-9,x,5,x
CCN1C(=O)[C@H]2[C@@H](c3ccc(C)cc3)N3C(=O)N(c4cccc(Br)c4)C(=O)[C@@]3(C)[C@H]2C1=O,5,28,-3,-15,-2,-1
CNc1cncc(-c2cc(OC)ccc2OC)n1,-8,-3,10,-7,1,2
O=C(NCc1ccccc1)C1Cc2c(-c3ccc(Cl)cc3)ccnc2O1 (stereo unspecified),23,-19,1,60*,-69,9.2*
O=C(C[C@@H]1C[C@H]2c3cc(NS(=O)(=O)c4ccc(F)cc4)ccc3O[C@H]2[C@H](CO)O1)NCc1ccc(Oc2ccccc2)cc1,101*,-242[16.7 µM],x,59*,-30,0
COc1cccc(N2CCN(C(=O)c3ccc(CS(=O)c4ccccc4Cl)o3)CC2)c1 (stereo unspecified),93*,-129,-28,51*,-8,0
CCOc1ccc(C(CN2CCOCC2)C(C)=O)cc1OC (stereo unspecified),102*,2,13,7,x,-4
C[C@@H](NC(=O)C[C@@H]1C[C@H]2c3cc(NC(=O)C4CCOCC4)ccc3O[C@H]2[C@H](CO)O1)c1ccccc1,-17,0[16.7 µM],x,1,-7,1
COc1ccc(S(=O)(=O)N(C)C[C@@H]2Oc3ccc(NC(=O)NC(C)C)cc3C(=O)N([C@H](C)CO)C[C@@H]2C)cc1,x,-14[16.7 µM],-2,2,-5,1
C/C=C/c1ccc([C@@H]2[C@H](CO)N(CC3CC3)[C@H]2CNC(=O)c2ccccc2)cc1,5,x,8,-6,-18,10*

# Compound activity deposited in PubChem by Broad Institute.
